Values joined by “and” are separate entries in the source; they are usually repeats but may differ in a detail not shown here. Equal values may be shown once.
Columns and labels:
[1] = at 200 mg; ref Brune and Hinz [2004]; Hinz et al. [2007]; cited from earlier work
[2] = cited from earlier work
[3] = Secondary clinical parameters: pain scores, analgesic consumption, side effects; assay type: in vivo, human
[4] = tested on: PGE2 production in tissue; experiment: PGE2 concentrations in tissue exudate; assay type: in vivo, human
Method in brief: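 Patients given oral 120 mg or placebo at 7.00 am on postoperative day 1 after non-cemented hip arthroplasty. Hip drain emptied 1 h before each scheduled time (0, 1, 3, 8, 12, 24 h), then exudate collected over 60 min. Exudate centrifuged, supernatant frozen at −30°C. PGE2 measured by enzyme immunoassay (LOQ 15 pg/mL). Times are collection-interval midpoints; changes expressed versus baseline.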

[5] = post-dose, monkeys; ref Riendeau et al. [2001]; cited from earlier work
COX-2 = conditions: after a single dose of 120 mg; ref Dallob et al. [2003]; cited from earlier work
plasma proteins = conditions: ref Agrawal et al. [2003b]; cited from earlier work
[6] = Pharmacokinetics of oral etoricoxib in plasma, CSF and tissue exudate; assay type: in vivo, human; conditions: for Tmax: t max
[7] = patient R02, 50% of peak concentrations
[8] = patient R06, 50% of peak concentrations

In the case of `Cc1ccc(-c2cc(C(F)(F)F)nn2-c2ccc(S(N)(=O)=O)cc2)cc1` [celecoxib], the Bioavailability [1] is listed as 20–60%.

In the case of `Cc1ccc(-c2ncc(Cl)cc2-c2ccc(S(C)(=O)=O)cc2)cn1` [etoricoxib], the “Time after administration within which etoricoxib interferes with surgical pain” value ([2]; patients, ref Clarke et al. [2009]) is listed as ≤ 2 h, the “Time after surgery before which etoricoxib was not analgesic” value ([2]; thyroid surgery, ref Smirnov et al. [2008]) is listed as ≥ 6 h and the Perioperative side effects ([3]; 120 mg oral on postoperative day 1) is listed as “no perioperative side effects related to the administration of etoricoxib”. The “Postoperative pain and opioid consumption versus placebo” value ([3]; both groups received standard IT and parenteral pain medication, study not designed to detect differences) was “no meaningful differences”, the “PGE2 concentration in tissue exudate, overall for all values (PGE2 Hip, n = 88)” value ([4]; 120 mg etoricoxib oral, day 1 post-surgery, n = 8, mean (SD)) was 11.9 (10.2) ng/mL and the “PGE2 concentration in tissue exudate” value ([4]; 0.5 h after 120 mg oral, midpoint of collection interval, mean (SD)) was 18.1 (8.8) ng/mL. For the same compound, the “PGE2 concentration in tissue exudate” value ([4]; 1.5 h after 120 mg oral, mean (SD)) was 24.4 (10.5) ng/mL, the “PGE2 concentration in tissue exudate” value ([4]; 2.5 h after 120 mg oral, mean (SD)) was 20.9 (16.1) ng/mL and the “PGE2 concentration in tissue exudate” value ([4]; 5.0 h after 120 mg oral, mean (SD)) was 16.9 (13.6) ng/mL. For the same compound, the “PGE2 concentration in tissue exudate” value ([4]; 7.5 h after 120 mg oral, mean (SD)) was 12.1 (9.3) ng/mL, the “PGE2 concentration in tissue exudate” value ([4]; 9.5 h after 120 mg oral, mean (SD)) was 7.9 (6.0) ng/mL and the “PGE2 concentration in tissue exudate” value ([4]; 11.5 h after 120 mg oral, mean (SD)) was 6.4 (5.1) ng/mL. The “PGE2 concentration in tissue exudate” value ([4]; 17.5 h after 120 mg oral, mean (SD)) was 6.2 (6.2) ng/mL, the “PGE2 concentration in tissue exudate” value ([4]; 23.5 h after 120 mg oral, mean (SD)) was 2.3 (0.7) ng/mL and the “Duration of the significant PGE2 difference to placebo” value ([4]; till the end of the observation period) was 18 h. For the same compound, the “PGE2 concentration in tissue exudate” value ([4]; time point Pre (baseline), n = 8, mean (SD)) was 7.7 (5.4) ng/mL, the “Time after medication at which the PGE2 difference to placebo became significant” value ([4]; tissue exudate samples, material produced about 2 h after medication) was 5 h and the “Onset of antipyretic action” value [5] was “about 2 h”. For the same compound, the “Ex vivo whole blood IC50 of COX-2 inhibition” value (COX-2) was “about 360 ng/mL”, the “Bound to plasma proteins” value (plasma proteins) was 92% and the CSF concentration ([6]; 1 h later than in plasma) was > 29 ng/mL. For the same compound, the “CSF concentration at 1 h as part of the peak CSF concentration” value ([6]; 1 h post-dose) was 34%, the “Etoricoxib in tissue exudate” value ([6]; 2.5 h) was “virtually no drug detected” and the “Concentration in CSF as fraction of that in plasma at corresponding times” value ([6]; AUC0–24h and max. concentration ratios) was 1/20. For the same compound, the Cmax ([6]; CSF, n = 5, mean (± SD)) was 68.4 (30.6) ng/mL, the “Time to plateau in plasma and CSF” value ([6]; both compartments) was “about 2 h” and the Plasma concentration ([6]; during the first hour after 120 mg oral) was > 360 ng/mL. The Cmax ([6]; human, CSF, oral, 120 mg, c max, n = 5, mean (± SD)) was ~70 ng/mL, the Tmax ([6]; human, CSF, oral, 120 mg, n = 5, median (range)) was 8 h and the AUC(0-t) ([6]; human, CSF, po, 120 mg, AUC0–24h, n = 5, 120 mg oral, mean (± SD)) was 955 ng·h/mL. For the same compound, the Kp at 8 h ([6]; human, CSF/plasma, oral, 120 mg, CSF/plasma conc. ratio at t max, n = 5, mean (± SD), at 8 h) was 0.06, the Kp ([6]; human, CSF/unbound plasma, oral, 120 mg, CSF/plasma ratio of the unbound fractions (CSF/Pu), at equilibrium (2–24 h), estimated) was ~0.56 and the Cmax ([6]; human, plasma, oral, 120 mg, c max, plasma, n = 5 subgroup, mean (± SD)) was 1440 ng/mL. The Cmax ([6]; human, plasma, oral, 120 mg, c max, n = 8 (all patients), mean (± SD)) was 1740 ng/mL, the Tmax ([6]; human, plasma, oral, 120 mg, plasma, n = 5 subgroup, median (range)) was 4 h and the Tmax ([6]; human, plasma, oral, 120 mg, n = 8 (all patients), median (range)) was 3 h. The “Individual CSF lag times with respect to (50%) peak plasma concentration” value ([6]; in all but one case) was ≤ 2 h, the “Time to meaningful (COX-2 inhibitory) CSF concentrations” value ([6]; in nearly all patients) was ≤ 2 h and the “Max. CSF/plasma conc. ratio” value ([6]; individual maximal concentration ratios, between 3 and 12 h, mean ± SD, n = 5) was 7.3 (2.1) %. The “Time of peak CSF concentration” value ([6]; mean concentration-time curve, CSF) was 8 h, the “Lag time plasma vs. CSF” value ([6]; mean of patients) was 2 h and the “Lag time plasma vs. tissue exudate” value ([6]; mean of patients) was 3.8 h. The “Lag time plasma vs. tissue exudate” value ([6]; median of patients, without correction for the delay of sampling) was 4 h, the “CSF/plasma ratio AUC0–24h” value ([6]; n = 5, mean (range) of individual ratios) was 4.4% and 4.4 (2–7) % and the “CSF/plasma conc. ratio at t max” value ([6]; n = 5, mean (± SD), at 8 h) was 6.3 (2.0) %. For the same compound, the “t max for CSF/plasma conc. ratio” value ([6]; n = 5, median (range)) was 8 (3–12) h, the “Lag time plasma vs. CSF” value ([6]; patient R01, 50% of peak concentrations) was 1 h and the “Lag time plasma vs. tissue exudate” value ([6]; patient R01, with respect to 50% of peak concentrations) was 4 h. For the same compound, the “Lag time plasma vs. CSF” value [6, 7] was 2 h, the “Lag time plasma vs. tissue exudate” value [6, 7] was 4 h and the “Lag time plasma vs. CSF” value ([6]; patient R05, in brackets: invalid data due to missing values) was “(2) h”. The “Lag time plasma vs. CSF” value [6, 8] was 0 h, the “Lag time plasma vs. tissue exudate” value [6, 8] was 1.5 h and the “Lag time plasma vs. tissue exudate” value ([6]; patient R07, 50% of peak concentrations) was 6.5 h. The “Lag time plasma vs. CSF” value ([6]; patient R07, in brackets: invalid data due to missing values) was “(3) h”, the “Lag time plasma vs. CSF” value ([6]; patient R09, 50% of peak concentrations) was 7 h and the CSF peak concentration ([6]; patient R09, 8 h post-medication) was 108 ng/mL. The “Median CSF lag time with respect to 50% of the peak concentration in plasma” value ([6]; patient R09 not included) was 0.5 h, the “Range of CSF lag time with respect to 50% of the peak concentration in plasma” value ([6]; patient R09 not included) was 0 to 2 h and the “Lag time plasma vs. tissue exudate” value ([6]; patient R10, 50% of peak concentrations) was 3 h. The “Lag time plasma vs. CSF” value ([6]; patient R10, in brackets: invalid data due to missing values) was “(0) h” and the “Lag time plasma vs. CSF” value ([6]; patient R12, 50% of peak concentrations) was 0 h.
